Reference: article PMC9064382 (RSC Advances, 2019)

Columns and labels:
Type in all cases: in vitro ADME
[1] = target: T1, hOATP1B1 (Homo sapiens, UniProt Q9Y6L6)
T1 sequence (Q9Y6L6 1-691): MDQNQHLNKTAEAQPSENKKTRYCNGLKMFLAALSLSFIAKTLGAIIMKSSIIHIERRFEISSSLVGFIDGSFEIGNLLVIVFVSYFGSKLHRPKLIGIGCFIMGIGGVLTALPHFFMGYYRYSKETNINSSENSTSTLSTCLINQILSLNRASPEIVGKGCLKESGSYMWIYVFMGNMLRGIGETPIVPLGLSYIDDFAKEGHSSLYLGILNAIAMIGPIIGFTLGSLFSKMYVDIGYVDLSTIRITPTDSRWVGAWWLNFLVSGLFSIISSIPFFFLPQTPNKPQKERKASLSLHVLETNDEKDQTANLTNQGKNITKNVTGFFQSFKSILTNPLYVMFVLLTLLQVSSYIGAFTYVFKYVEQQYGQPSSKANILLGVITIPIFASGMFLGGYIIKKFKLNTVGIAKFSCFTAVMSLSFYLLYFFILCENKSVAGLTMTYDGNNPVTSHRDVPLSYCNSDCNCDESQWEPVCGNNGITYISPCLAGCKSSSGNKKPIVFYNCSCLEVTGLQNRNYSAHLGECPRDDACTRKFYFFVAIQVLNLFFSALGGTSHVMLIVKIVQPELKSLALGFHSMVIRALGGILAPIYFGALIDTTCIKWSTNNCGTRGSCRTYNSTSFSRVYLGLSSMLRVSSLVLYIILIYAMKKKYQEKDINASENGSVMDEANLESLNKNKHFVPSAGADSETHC

[2] = target: T2, hOAT3 (Homo sapiens, UniProt Q8TCC7); test: Inhibition of 3H-ES uptake in hOAT3-transfected cells by liquorice ingredients; settings: read-out: IC50 on hOAT3; 3H-ES probe, 2 min
T2 sequence (Q8TCC7 1-542): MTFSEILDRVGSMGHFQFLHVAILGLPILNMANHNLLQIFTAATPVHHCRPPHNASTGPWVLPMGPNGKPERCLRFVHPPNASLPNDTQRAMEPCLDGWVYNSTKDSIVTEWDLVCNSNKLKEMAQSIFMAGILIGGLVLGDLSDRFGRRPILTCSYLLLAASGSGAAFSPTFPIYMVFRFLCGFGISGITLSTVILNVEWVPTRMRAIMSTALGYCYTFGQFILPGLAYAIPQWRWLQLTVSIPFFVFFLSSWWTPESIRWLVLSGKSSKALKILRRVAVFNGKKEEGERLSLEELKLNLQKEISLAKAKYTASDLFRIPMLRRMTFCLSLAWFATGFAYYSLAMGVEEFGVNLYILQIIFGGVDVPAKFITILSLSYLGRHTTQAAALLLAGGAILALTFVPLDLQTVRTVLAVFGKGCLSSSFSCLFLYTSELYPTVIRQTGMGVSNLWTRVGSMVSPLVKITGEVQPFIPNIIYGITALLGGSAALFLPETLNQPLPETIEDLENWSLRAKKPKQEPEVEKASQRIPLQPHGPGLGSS
Summary of the method: (§1)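 Transfected and mock cells were incubated 2 min at 37 °C with 200 nmol L−1 3H-ES plus test compound. The screen used a single 100 μmol L−1 concentration with reference inhibitors as positive controls, giving an inhibition rate (n = 3, mean ± sd). […] DMSO was <0.2%. Cells were stopped with cold DPBS, rinsed three times, lysed in 0.1 mol L−1 NaOH and counted by scintillation (dpm).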

[3] = target: T3, hOATP2B1 (Homo sapiens, UniProt O94956)
T3 sequence (O94956 1-709): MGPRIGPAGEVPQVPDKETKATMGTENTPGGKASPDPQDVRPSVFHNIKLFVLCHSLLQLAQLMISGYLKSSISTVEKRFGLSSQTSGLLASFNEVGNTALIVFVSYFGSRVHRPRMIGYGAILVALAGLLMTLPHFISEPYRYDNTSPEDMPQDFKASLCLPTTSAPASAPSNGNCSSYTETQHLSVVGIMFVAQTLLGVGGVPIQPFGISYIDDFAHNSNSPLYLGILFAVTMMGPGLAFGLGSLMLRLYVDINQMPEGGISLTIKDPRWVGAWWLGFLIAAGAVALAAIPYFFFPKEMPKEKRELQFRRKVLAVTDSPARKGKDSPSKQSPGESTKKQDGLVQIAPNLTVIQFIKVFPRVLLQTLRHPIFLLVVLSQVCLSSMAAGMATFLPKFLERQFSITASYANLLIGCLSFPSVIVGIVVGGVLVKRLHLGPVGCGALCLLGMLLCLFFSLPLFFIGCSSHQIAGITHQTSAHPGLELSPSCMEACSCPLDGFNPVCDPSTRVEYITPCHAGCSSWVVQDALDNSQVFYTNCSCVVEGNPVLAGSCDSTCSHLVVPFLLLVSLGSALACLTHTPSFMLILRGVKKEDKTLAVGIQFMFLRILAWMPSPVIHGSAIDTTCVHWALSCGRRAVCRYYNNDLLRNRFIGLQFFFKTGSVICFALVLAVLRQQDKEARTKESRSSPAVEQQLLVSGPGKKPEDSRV
Summary of the method: as §1

IC50 ([1]; read-out: IC50 on hOATP1B1, 3H-ES probe, 2 min): 1.27 µM
inhibition of hOATP1B1 ([1]; screening at 100 μm): strong inhibitors
IC50 [2]: 3.6 µM
IC50 ([3]; read-out: IC50 on hOATP2B1, 3H-ES probe, 2 min): 1.09 µM
inhibition of hOATP2B1 ([3]; screening at 100 μm): strong inhibitors
Compound: C=CC(C)(C)c1cc(/C=C/C(=O)c2ccc(O)cc2)c(OC)cc1O [licochalcone A]
